According to ChEMBL document CHEMBL1764993, “Synthesis and biological evaluation of novel irreversible serine protease inhibitors using amino acid based sulfonyl fluorides as an electrophilic trap” (Bioorg Med Chem, 2011):
Calls of active or inactive are those of the source. The calls are words filed in the database; no cut-off is given here.

Legend:
[1] = Inhibition of chymotrypsin assessed as p-nitroaniline release after 30 mins pre-incubated with compound for 1 hr before addition of Bz-L-Tyr-pNA as a substrate by calorimetric assay
In short: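 Chymotrypsin (commercial, used as received) pre-incubated 1 h with inhibitor in DMSO in sodium phosphate 0.05 M pH 7.0; aliquot then added to Bz-L-Tyr-pNA. Final: enzyme 1.0 µM, substrate 0.25 mM; DMSO controls. p-Nitroaniline release read at 405 nm for 30 min at rt to give residual activity. Triplicate or quadruplicate.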

[2] = Inhibition of chymotrypsin assessed as p-nitroaniline release measured for 15 mins using Bz-L-Tyr-pNA as a substrate by Dixon plot analysis
In short: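 Ki from Dixon plots: chymotrypsin (final 0.5 µM) in sodium phosphate 0.05 M pH 7.0 with Bz-L-Tyr-pNA at 0.15–0.25 mM and inhibitor at 7.81, 15.63 or 31.25 µM (final), no preincubation. p-Nitroaniline read directly at 405 nm for 15 min; DMSO controls; quadruplicate.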

[3] = target: T1, Papain (Carica papaya) (UniProt P00784); assay: Inhibition of papaya papain assessed as p-nitroaniline release at 2.5 uM after 1 hr pre-inhibition using Bz-L-Tyr-pNA as a substrate by calorimetric assay
T1 sequence (whole entry): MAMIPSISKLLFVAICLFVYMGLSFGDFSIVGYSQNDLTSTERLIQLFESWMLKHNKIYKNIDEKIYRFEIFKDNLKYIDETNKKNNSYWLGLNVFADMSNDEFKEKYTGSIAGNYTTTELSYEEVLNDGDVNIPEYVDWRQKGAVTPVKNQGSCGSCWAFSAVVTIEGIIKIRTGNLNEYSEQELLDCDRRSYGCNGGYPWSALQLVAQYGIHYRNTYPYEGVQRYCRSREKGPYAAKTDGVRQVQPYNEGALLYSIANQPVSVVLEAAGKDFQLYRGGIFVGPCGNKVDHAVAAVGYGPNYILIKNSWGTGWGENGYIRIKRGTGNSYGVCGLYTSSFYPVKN

[4] = Inhibition of chymotrypsin assessed as p-nitroaniline release at 20 uM measured at every 6 mins for 15 mins using Bz-L-Tyr-pNA as a substrate
In short: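 kinact: chymotrypsin mixed with inhibitor in sodium phosphate 0.05 M pH 7.0; aliquots moved into Bz-L-Tyr-pNA wells at 0–5 min, then all read at 405 nm for 15 min. Final enzyme 0.5 µM, substrate 250 µM, inhibitor 20 µM. Residual activity plotted against preincubation time.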

| Compound | Activity [1] | Ki [2] | Activity [3] | Kinact [4] [min⁻¹] | Ki ([2]; read-out: Ki) [µM] |
| --- | --- | --- | --- | --- | --- |
| CC(C)[C@@H](CS(=O)(=O)F)NC(=O)OCC1c2ccccc2-c2ccccc21 | Active | – | – | – | – |
| C[C@@H](CS(=O)(=O)F)NC(=O)OCc1ccccc1 | Active | Not Active | Active | – | – |
| CC(C)C[C@@H](CS(=O)(=O)F)NC(=O)OCc1ccccc1 | Active | – | Active | – | – |
| O=C(NCCS(=O)(=O)F)OCc1ccccc1 | Active | – | Active | – | – |
| O=C(N[C@@H](Cc1ccccc1)CS(=O)(=O)F)OCc1ccccc1 | Active | – | Active | – | – |
| O=S(=O)(F)Cc1ccccc1 [PHENYLMETHYLSULFONYLFLUORIDE] | – | – | – | 0.32 | 13 |
